Shown are actives, neighbours in structure and some others; about 2.1% of the full set was active somewhere.
SMARCA2 activ: increases SMARCA2 function in MMTV reporter cells. MG213 cells, MMTV-luciferase reporter, dexamethasone, overnight. activation, % at 9.1 µM. hit rate 1% among 370,000; in the data active = activation above about 7.8%;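 note: 0% = vehicle wells and 100% = reference activator wells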
MC4R ag barr: activates human MC4R beta-arrestin recruitment. P32245. U2OS MC4R beta-arrestin complementation, luminescence; percent of melanotan II response, DMSO zero. activation, % at 8.9 µM. hit rate 0.98% among 360,000. AID 540308;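 active = activation above a per-plate cutoff, the mean activation of sample wells on that plate plus 3 SD, cut at about 8% in these data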
Target sequence (P32245 whole entry, looked up): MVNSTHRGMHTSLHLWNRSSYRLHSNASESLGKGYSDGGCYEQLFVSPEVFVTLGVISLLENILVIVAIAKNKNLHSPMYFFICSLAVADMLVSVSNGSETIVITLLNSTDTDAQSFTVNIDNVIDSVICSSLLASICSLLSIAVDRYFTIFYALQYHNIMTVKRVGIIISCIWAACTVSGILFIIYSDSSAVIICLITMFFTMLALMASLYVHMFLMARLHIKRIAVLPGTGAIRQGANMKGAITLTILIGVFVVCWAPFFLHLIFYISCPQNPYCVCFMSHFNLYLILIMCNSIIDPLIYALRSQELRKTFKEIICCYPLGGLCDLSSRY
CFTR F508del cor: correctors of CFTR F508del function in bronchial epithelial cells; CFBE cells, YFP halide quenching; stimulated with forskolin plus potentiator P3; % fluorescence drop versus neutral controls; activity (quench increase), % at 7.58 µM; hit rate 0.36% among 350,000; AID 720511;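 active = mean added fluorescence quench of at least 8% versus neutral control, with both replicates also reaching 8%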;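 note: cells transiently co-express mutant CFTR-F508del with the halide-sensitive YFP; corrector assay measuring rescue of mutant channel to the surface after 24 h compound exposure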
MC4R antagonist: human MC4R antagonism in cAMP assay. hit rate 0.48% among 360,000. MC4R-expressing cells, MTII-stimulated cAMP, LANCE TR-FRET. inhibition, % at 6.5 µM;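 active = inhibition above its plate's cutoff, the mean of tested wells on that plate plus 3 SD, cut at about 29% in these data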;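 note: 0% = Melanotan II alone and 100% = Melanotan II plus saturating MCL0020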
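System: U2OS cells stably expressing human melanocortin 4 receptor (MC4R). Reagent: Melanotan II challenge after compound preincubation. Doses: 6.5 µM. Times: 30-min compound, 1-h challenge, 1-h detection, room temperature. Measured by: TR-FRET with Eu-cAMP and labeled anti-cAMP, 671 nm. Replicates: singlicate.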
U2OS cAMP counter: counter-screen for MC4R antagonists: nonselective cAMP signaling inhibitors; inhibition, % at 6.5 µM; shares compounds with MC4R antagonist; hit rate 26% among 1,600; parental U2OS, forskolin cAMP, LANCE TR-FRET;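 active = mean inhibition over triplicates above the low-control well mean plus 3 SD, set per campaign, cut at about 13% in these data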;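 note: signal is single emission at 671 nm which falls as cellular cAMP rises; 0% = forskolin-stimulated wells and 100% = buffer without forskolin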
MC4R antag conf: human MC4R cAMP antagonism confirmation; hit rate 27% among 1,600; AID 602195; inhibition, % at 6.5 µM; shares compounds with MC4R antagonist; MC4R-expressing cells, MTII-stimulated cAMP, TR-FRET; in the data active = inhibition above about 29%;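 note: 0% = agonist stimulated wells alone and 100% = agonist stimulated wells plus saturating reference antagonist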
* marks the source's active call; other numbers are inactive results; . = no result given.

SMILES | SMARCA2 activ | MC4R ag barr | CFTR F508del cor | MC4R antagonist | U2OS cAMP counter | MC4R antag conf
O=C(Nc1cccc([N+](=O)[O-])c1)c1ccc2c(c1)C(=O)N(c1ccccn1)C2=O | -2 | -1 | 0 | 35* | 12 | 18
NC(=O)c1ccc(NC(=O)COc2cccc3c2CCNC3=O)cc1 | -1 | -3 | 4 | 1 | . | .
O=C(C[C@@H]1C[C@H]2c3cc(NC(=O)CC4CC4)ccc3O[C@H]2[C@@H](CO)O1)NCc1cccc(F)c1 | . | . | 4 | . | . | .
COC(=O)c1ccc2c(=O)[nH]c(COC(=O)c3c(-c4ccccc4Cl)noc3C)nc2c1 | 1 | 2 | -3 | 29* | -1 | 5
O=C(NCCN1C(=O)S/C(=C\c2ccc(Cl)c([N+](=O)[O-])c2)C1=O)C1=COCCO1 | 3 | -4 | -3 | 29* | 9 | 8
CN1C(=O)[C@H]2[C@@H](c3ccc(C(F)(F)F)cc3)N[C@]3(CCCN(Cc4ccc(F)cc4)C3=O)[C@H]2C1=O | -3 | -1 | 3 | 20 | . | .
CCCN1C[C@H](C)[C@@H](OC)CN(C)C(=O)c2ccc(NC(=O)C3CCC3)cc2OC[C@H]1C | . | . | 0 | . | . | .
O=C(Cc1ccc(F)cc1)NCCc1cnc[nH]1 | 0 | 0 | -2 | 31* | -1 | -15
CCOc1ccc(C(=O)N/N=C/c2ccc(SC)cc2)cc1 | -2 | 6 | . | 4 | . | .
C[C@H](CO)N1C[C@H](C)[C@@H](CN(C)C(=O)NC2CCCCC2)OCCCC[C@H](C)Oc2ccc(NC(=O)Nc3ccc4c(c3)OCO4)cc2C1=O | . | . | 2 | . | . | .
O=C(CSc1ccccn1)C12CC3CC(CC(C3)C1)C2 | -3 | 4 | 0 | 32* | 2 | -5
COc1ccc(N2CCN(c3nc(Cl)nc(Nc4ccc(F)cc4)n3)CC2)cc1 | 0 | -3 | . | 38* | 14* | 55*
CC(C)(C)NC(=O)N1CCn2cccc2C1c1ccccc1F (configuration not stated) | 0 | 1 | -1 | 30* | 4 | 1
CCN1[C@@H]2c3ccc(C4=CCCC4)c(=O)n3C[C@H]1[C@H](CO)[C@H]2C(=O)N[C@@H](C)c1ccccc1 | . | . | 1 | . | . | .
C[C@H]1CN([C@@H](C)CO)C(=O)c2cc(C#CCN(C)C)cnc2O[C@H]1CN(C)C | . | . | 0 | . | . | .
S=c1[nH]c(-c2ccccc2)cn1/N=C/c1cccc2ccccc12 | -1 | 0 | 0 | 29* | 1 | -6
COc1ccc(NC(=O)NCc2ccco2)c(OC)c1 | 1 | -1 | -5 | 33* | 2 | 2
O=C(NCc1ccccc1)c1nc(S(=O)(=O)Cc2ccccc2)ncc1Cl | -13 | -4 | 0 | 48* | 34* | 60*
CC(C)NC(=O)Nc1ccc2c(c1)C(=O)N([C@@H](C)CO)C[C@@H](C)[C@H](CN(C)Cc1ccc(Oc3ccccc3)cc1)O2 | . | . | -3 | . | . | .
O=C(Nc1ccc(C(=O)N2CCCC2)cc1)C1CCCC1 | 2 | -1 | 5 | 2 | . | .
S=c1nc[nH]c2c1[nH]c1ccccc12 | 2 | -3 | . | 49* | 4 | 17
COC(=O)c1sccc1NC(=S)Nc1ccc(F)cc1F | 1 | 1 | 3 | 30* | -1 | -19
CCn1nc(C)cc1-c1nnc(Sc2ncc([N+](=O)[O-])s2)n1C | -8 | -3 | -9 | 46* | 28* | 58*
C[C@H]1CN([C@@H](C)CO)C(=O)c2cc(NC(=O)Nc3ccc(C(F)(F)F)cc3)ccc2O[C@H]1CN(C)C | . | . | -1 | . | . | .
Cc1ccccc1OCC(=O)N/N=C/c1ccco1 | -3 | 0 | . | 2 | . | .
SMILES | SMARCA2 activ | MC4R ag barr | CFTR F508del cor | MC4R antagonist | U2OS cAMP counter | MC4R antag conf
COc1ccc(-n2c(-c3cccc(OC)c3)nc(=S)c3c2CCCC3)cc1 | 0 | -1 | . | 31* | 17* | 33*
CCC(=O)N1C[C@H](C)[C@H](OC)CN(C)C(=O)c2ccc(NC(=O)c3ccccc3)cc2OC[C@H]1C | . | . | 0 | . | . | .
CC(C)C(CO)NC(=O)CC(=O)NC(CO)C(C)C (configuration not stated) | 5 | 1 | -8 | 30* | -1 | -10
Cc1ccc(CC2C(=O)N(c3ccccc3)C(=O)C2C)cc1 (configuration not stated) | -2 | 0 | 0 | 32* | -1 | 3
Cc1ccc(NC(=O)COC(=O)C2CCN(c3ccc(C(F)(F)F)cn3)CC2)cc1C | -1 | 4 | -2 | -3 | . | .
C[C@@H]1CN([C@H](C)CO)C(=O)c2cc(C#Cc3cccnc3)cnc2O[C@H]1CN(C)C(=O)CN(C)C | . | . | -2 | . | . | .
O=C(C[C@H]1C=C[C@@H](NC(=O)Nc2ccc(C(F)(F)F)cc2)[C@@H](CO)O1)NCc1cccc(F)c1 | . | . | -3 | . | . | .
CCC(=O)Nc1ccc2c(c1)OC[C@H](C)N(C(=O)NC(C)C)C[C@@H](C)[C@H](OC)CN(C)C2=O | . | . | 1 | . | . | .
C[C@H]1CN([C@@H](C)CO)C(=O)Cc2cc(NS(=O)(=O)c3cn(C)cn3)ccc2O[C@@H]1CN(C)CC1CC1 | . | . | -2 | . | . | .
COc1ccc(S(=O)(=O)N(C)C[C@@H]2OCCCC[C@@H](C)Oc3ccc(NS(=O)(=O)c4c(C)noc4C)cc3C(=O)N([C@@H](C)CO)C[C@H]2C)cc1 | . | . | 0 | . | . | .
Cc1ccc(-c2cc3ccccc3nc2N2CCOCC2)cc1 | 0 | 2 | 1 | 34* | -1 | -3
CCSc1nnc(-c2ccccc2SC)o1 | -1 | -2 | 1 | 30* | 8 | 10
C=CCN=c1scc(-c2ccc(F)cc2)n1/N=C/c1ccccn1 | 0 | -2 | 4 | 14 | . | .
CN(C(=O)COC(=O)CNC(=O)c1ccc(Cl)cc1Cl)c1ccccc1 | 0 | -1 | 2 | 30* | 12 | 23
COc1ccc(NC(=O)N(C)C[C@H]2Oc3ncc(C#CCC(C)C)cc3C(=O)N([C@H](C)CO)C[C@@H]2C)cc1 | . | . | -2 | . | . | .
CCc1nnc(NC(=O)c2nc(S(=O)(=O)Cc3ccccc3)ncc2Cl)s1 | -14 | -1 | 1 | 30* | 12 | 9
O=C(c1ccccc1)C(CCC(CN1CCOCC1)C(=O)c1ccccc1)CN1CCOCC1 (configuration not stated) | -8 | -1 | . | 41* | -4 | -2
COc1cccc(C(C(=O)NC(C)(C)C)N(Cc2ccc(F)cc2)C(=O)CCC(=O)Nc2cc(C)on2)c1OC (configuration not stated) | -4 | 0 | 2 | 30* | 2 | 6
O=C(C[C@H]1CC[C@@H](NC(=O)c2ccccn2)[C@@H](CO)O1)NCc1cc(F)cc(F)c1 | . | . | -2 | . | . | .
COc1ccc(S(=O)(=O)N(C)C[C@@H]2Oc3ncc(C#CC4(O)CCCC4)cc3C(=O)N([C@@H](C)CO)C[C@H]2C)cc1 | . | . | -2 | . | . | .
CNS(=O)(=O)c1cc(C(=O)OCC(=O)NC2CCCc3ccccc32)ccc1Cl (configuration not stated) | -2 | 0 | 1 | 0 | . | .
